Measured values published in PMC10681497 (CPT: Pharmacometrics & Systems Pharmacology, 2023).
Like-named read-outs stand apart in the source and are kept apart here.

Key:
Population PK analysis = type: in vivo, human
Method in brief: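 A prior two‑compartment NONMEM model was refined, keeping its interindividual random effects. Covariates were tested on CL/F, Vc/F (age, body weight), Vp/F (body weight) and Ka (sex, fasting, PPI, H2B). Selection used stepwise forward addition (p 0.05) and backward elimination (p 0.005) by likelihood ratio test. Evaluation used nonparametric bootstrap and prediction‑corrected VPC.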

[1] = Simulated steady-state exposure; settings: human, plasma, oral, 13.5 mg
Method in brief: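 Each patient's dense steady‑state post hoc concentration‑time profile was simulated from the updated population PK model. Cmax,ss, Cmin,ss and AUCss were then derived by noncompartmental methods, with oral once‑daily dosing of 13.5 mg.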

MATE1 = settings: read-out: IC50, MATE1; cited from earlier work
[2] = cited from earlier work
[3] = previously characterized; cited from earlier work
[4] = previously characterized; cited from earlier work; remark: listed apart in the source
[5] = system: serum creatinine concentration; assay: Exposure-response Emax model of serum creatinine percent change from baseline; type: in vivo, human
Method in brief: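 Serum creatinine was measured in routine serum chemistry in 300 pooled monotherapy patients from FIGHT‑101, FIGHT‑102 and FIGHT‑202, using the mean of C1D8 and C1D15. A three‑parameter Emax nonlinear model related percent change from baseline to AUCss. Emax is the maximum change, with a half‑maximal exposure term. For prediction, AUCss was the mean post hoc value at 13.5 mg q.d. and was dose‑scaled for 6, 9 and 20 mg.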

OCT2 = settings: read-out: IC50, OCT2; cited from earlier work
[6] = system: patients with CCA with FGFR2 fusions/re‐arrangements; settings: for Median PFS: 13.5 mg once daily
[7] = system: serum phosphate concentration; assay: Exposure-response Emax model of serum phosphate change from baseline; set-up: species or system human; settings: in vivo
Method in brief: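 Serum phosphate was measured in serum chemistry in 300 pooled monotherapy patients from FIGHT‑101, ‑102 and ‑202. The change from baseline was the mean of C1D8 and C1D15. A three‑parameter Emax nonlinear model related this change to model‑derived AUCss, with baseline serum phosphate as a covariate. Parameters were the maximum change (Emax) and the exposure giving 50% of the maximum increase.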

[8] = covariate effect, final population PK model
[9] = FIGHT-106, healthy participants, 13.5 mg

Reduction in K a with use of PPI (Population PK analysis; concomitant PPI vs no PPI): 62%
H2B antagonist on D1 (Population PK analysis; [8]): −33.4%
Male sex on CL/F (Population PK analysis; [8]): 26.2%
Male sex on K a (Population PK analysis; [8]): −58.3%
PPI on K a (Population PK analysis; [8]): −62.0%
Phosphate binder on CL/F (Population PK analysis; [8]): −15.5%
D1 (duration of zero-order drug release), population mean (Population PK analysis; final population PK model): 0.810 h
K a (absorption rate constant), population mean (Population PK analysis; final population PK model): 3.67 h⁻¹
CL/F (apparent clearance), population mean (Population PK analysis; final population PK model, 467 participants): 10.7 L/h
Higher CL/F in men compared with women (Population PK analysis; human, in vivo): 26.2%
Lower K a in men compared with women (Population PK analysis; human, in vivo): 58.3%
Reduction in D1 with use of H2B (Population PK analysis; human, in vivo): 33.4%
Vd/F (Population PK analysis; human, plasma, oral): 118 L
Reduction in CL/F with use of phosphate-binding agents (Population PK analysis; users vs nonusers): 15.5%
AUC [1]: 2850 nM·h
Estimated percentage change from baseline in serum creatinine concentration ([5]; 6 mg, dose-scaled mean post hoc AUCss): 14.2%
Estimated percentage change from baseline in serum creatinine concentration ([5]; 9 mg, dose-scaled mean post hoc AUCss): 18.3%
Estimated percentage change from baseline in serum creatinine concentration ([5]; 13.5 mg q.d., mean post hoc AUCss): 22.7%
Estimated percentage change from baseline in serum creatinine concentration ([5]; 20 mg, dose-scaled mean post hoc AUCss): 26.9%
SMILES: CCN1C(=O)N(c2c(F)c(OC)cc(OC)c2F)Cc2cnc3[nH]c(CN4CCOCC4)cc3c21 [pemigatinib]
Body weight on V c/F (Population PK analysis; [8]): 0.842%
Body weight to V p/F (Population PK analysis; [8]): 1.13%
IC50 (MATE1): 1.1 µM
Increase in AUC on co-administration of the H2B ranitidine [2, 9]: 3%
Reduction in C max on co-administration of the H2B ranitidine [2, 9]: 2%
Effect of concomitant PPI esomeprazole on pemigatinib exposure ([2]; FIGHT-106): only a modest effect
pH-dependent solubility [3]: poorly soluble at pH > 2
Permeability [4]: high permeability
IC50 (OCT2): 0.075 µM
Model predicted ORR ([6]; 6 mg, model on mean change from baseline in serum phosphate): 29.7%
Model predicted ORR ([6]; 9 mg, model on mean change from baseline in serum phosphate): 41.4%
Model predicted ORR ([6]; 13.5 mg, model on AUCss, mean AUCss 2850 h∙nM): 45.2%
Model predicted ORR ([6]; 13.5 mg, model on mean change from baseline in serum phosphate): 47.1%
Model predicted ORR ([6]; 20 mg, model on mean change from baseline in serum phosphate): 46.8%
Median PFS ([6]; AUCss first quartile): 6.93 months
Median PFS ([6]; AUCss fourth quartile): 7.03 months
Median PFS ([6]; AUCss second quartile): 6.93 months
Median PFS ([6]; AUCss third quartile): 9.20 months
Reduction from baseline per 1-mg/dL increase in baseline serum phosphate level [7]: less than or equal to 0.185 mg/dL
